Hits are enriched below; roughly 0.6% of the tested compounds scored in any of these assays.
PMI act = increases human mannose-6-phosphate isomerase activity. activation factor at 20 µM. AID 1214. purified human PMI, coupled resazurin fluorescence, 20 min; stronger effect = higher value; 1 = vehicle control, 0 substrate-free wells. hit rate 0.005% among 190,000;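 active = activation factor of 2 or more at 20 µM, relative to plate controls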
TNAP act hi DEA = TNAP (human) activation, high acceptor; AID 1136; activation factor at 20 µM; 200,000 tested, under 10 active; P05186; purified TNAP, CDP-star luminescence, 1 M DEA, 30 min; stronger effect = higher value; 0 = EDTA background, 1 = DMSO-only activity;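 active = activation factor at least 2 at 20 µM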
Target sequence (P05186 whole entry, looked up): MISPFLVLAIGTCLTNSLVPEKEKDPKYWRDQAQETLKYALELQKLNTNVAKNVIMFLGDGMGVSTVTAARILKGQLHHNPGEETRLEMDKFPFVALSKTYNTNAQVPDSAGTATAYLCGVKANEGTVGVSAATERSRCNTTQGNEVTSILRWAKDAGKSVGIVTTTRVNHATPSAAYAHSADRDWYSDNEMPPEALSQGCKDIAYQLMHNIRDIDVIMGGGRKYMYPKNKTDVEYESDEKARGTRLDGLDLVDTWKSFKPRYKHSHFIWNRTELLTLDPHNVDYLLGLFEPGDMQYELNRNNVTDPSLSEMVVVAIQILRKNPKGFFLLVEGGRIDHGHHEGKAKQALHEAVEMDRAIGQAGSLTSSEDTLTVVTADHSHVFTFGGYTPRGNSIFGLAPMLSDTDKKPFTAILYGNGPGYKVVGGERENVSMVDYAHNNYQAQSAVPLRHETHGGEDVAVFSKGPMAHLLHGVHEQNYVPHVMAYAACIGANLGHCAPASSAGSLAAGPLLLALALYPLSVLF
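Measured by: Luminescent substrate turnover signal | Test system: Human TNAP | Input: TNAP 1/800 final | Dosing: 20 µM single point | Schedule: 30 min, room temperature | Controls: EDTA wells as negative control, DMSO wells as positive control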
TNAP inh no acc = inhibitors of human TNAP without phosphate acceptor | purified TNAP, CDP-star luminescence, 30 min | inhibition, % at 20 µM | P05186 | hit rate 0.26% among 200,000;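 active = tissue-nonspecific alkaline phosphatase inhibition above about 50% at 20 µM in the single-dose screen, limit read from the data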;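 note: 0% = DMSO negative control and 100% = EDTA positive control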
PMI act hi M6P = PMI (human) activation, high substrate | P34949 | coupled PMI enzyme assay, resazurin fluorescence, 20 min; stronger effect = higher value; 1 = untreated enzyme, 0 = substrate-free blank | activation factor at 20 µM | hit rate 0.34% among 190,000;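 active = activation factor of 2 or more at 20 µM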
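Test system: Human PMI in coupled enzyme assay | Input: 15 ng/mL PMI | Medium: HEPES-buffered pH 7.4 with magnesium and detergent | Compound: One concentration, 20 µM, in 1% DMSO | Incubation: Enzyme reaction with compound 20 min at room temperature | Detection: Diaphorase-driven resazurin-to-resorufin fluorescence, excitation 544, emission 590 nm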
TNAP inh hiacc = TNAP (human) inhibition, high acceptor; purified TNAP, CDP-star luminescence, 1 M DEA; inhibition, % at 20 µM; hit rate 0.03% among 200,000;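 active = over 50% inhibition of tissue-nonspecific alkaline phosphatase at 20 µM in the single-dose screen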;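 note: plate controls were DMSO wells for no effect and EDTA-quenched wells as full inhibition for full effect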
* = called active by the depositor.

SMILES	PMI act	TNAP act hi DEA	TNAP inh no acc	PMI act hi M6P	TNAP inh hiacc
COc1cccc(CCNCc2c(F)cccc2F)c1	1	1	-9	1	-4
CN1C(=O)NC(=O)[C@]2(Cc3ccccc3N3CCN(c4ccccc4)CC32)C1=O (stereo partly drawn)	1.7	0.9	-8	2.1*	10
CC1CCN(CC(=O)c2ccccc2Cl)CC1	1.5	1	-4	2*	-4
CCOc1ccc2nc(N=Nc3c(O)[nH]c(=S)[nH]c3=O)sc2c1	1.1	0.5	36	0.9	53*
O=P(NCc1ccccc1)(Oc1ccccc1)Oc1ccccc1	0.8	1	2	0.9	-1
CC(=O)NC(Cc1ccc(N(CCCl)CCCl)cc1)C(=O)NC(CC(C)C)C(=O)O (stereo not drawn)	1.7	1.1	-8	2*	-6
Cc1ccc(N2C(=O)/C(=C/c3ccc(CN(CCC#N)S(C)(=O)=O)o3)C(=O)NC2=S)cc1	1.3	0.9	7	1.6	6
CCOc1cccc(OCC)c2c(C)[n+](CC3CCCO3)c(C)c1-2 (stereo not drawn)	1.6	1	9	2*	2
COc1cccc(-n2c(CN3CCN(C)CC3)nc3ccc([N+](=O)[O-])cc3c2=O)c1	0.7	1	-7	0.7	-2
COc1ccc(N2C(=O)CC(N3CCC(n4c(=O)[nH]c5ccccc54)CC3)C2=O)cc1 (stereo not drawn)	1	1.1	-4	1	-6
CCOC(=O)c1nsnc1NCCCl	0.9	1	-6	0.9	-2
O=C1NC(=O)[C@]2(Cc3ccccc3N3CCN(c4ccccc4)CC32)C(=O)N1c1ccccc1 (stereo partly drawn)	1.7	1	-9	2.1*	-2
O=C1NS(=O)c2cc([N+](=O)[O-])cc([N+](=O)[O-])c21 (stereo not drawn)	1.6	1	-6	2*	0
CCOC(=O)c1cc(CC)sc1/N=C/c1c(O)[nH]c(=S)[nH]c1=O	1.4	1	-10	1.8	3
Cc1ccc(C(C)C)c(OCC#CCN2CCCC2)c1	1	1	-9	1	-3
Cc1ccc(N/N=C/c2c(O)n(-c3ccccc3)c(=O)[nH]c2=O)cc1	1.6	1	-8	2.5*	-2
COc1cc(/C=C/[N+](=O)[O-])ccc1O	1	0.6	53*	0.6	38
COc1ccc(Cn2c(O)c(/C=N/NC(=O)c3ccccc3)c(=O)[nH]c2=O)cc1	1.1	1	71*	1.2	0
Cc1ccc(/C=C2/C(=O)NC(=O)N(CCc3ccc(F)cc3)C2=O)o1	1	1	4	1.1	3
COc1cccc(-n2c(/C=C/c3ccc(O)c(O)c3)nc3ccccc3c2=O)c1	0.4	0.7	84*	0.9	31
CSC(=Nc1ccccc1)c1c(O)n(C)c(=O)n(C)c1=O	1.7	1.1	-17	2.2*	-7
Cc1ccc(/C=C2\C(=O)NC(=S)N(c3ccc(F)cc3)C2=O)s1	1.6	1	2	2.1*	-1
O=C(O)CSC(=S)N1CC2CC(C1)c1cccc(=O)n1C2 (stereo not drawn)	1.1	1.1	-3	1.1	-6
O=c1c2ccccc2nc(/C=C/c2ccc(O)cc2)n1-c1cccc(O)c1	0.9	0.9	9	0.8	13
O=C(O)CCn1cc(C=C2C(=O)NC(=S)NC2=O)c(-c2ccccc2)n1	0.4	1	-2	1.1	-2
SMILES	PMI act	TNAP act hi DEA	TNAP inh no acc	PMI act hi M6P	TNAP inh hiacc
Oc1cc2c(cc1O)[C@H]1c3ccccc3CN[C@@H]1CC2	0.5	0.9	92*	0.8	7
O=[N+]([O-])c1ccc(C2C3C(c4ccccc4)=NC4(CCCC4)N32)cc1 (stereo not drawn)	0.9	1	-7	0.9	0
Oc1ccc(/C=N/NP(=S)(c2ccccc2)c2ccccc2)cc1O	0.4	0.8	77*	0.4	18
O=C1NC(=O)N(CCc2ccc(F)cc2)C(=O)/C1=C/c1ccco1	1.6	1	1	2*	0
Cc1ccc(-c2nc3ccccc3c(=O)n2-c2cccc(O)c2)cc1	0.9	1.1	-10	0.8	-6
CCOC(=O)c1cc(CC)sc1/N=C/C1C(=O)NC(=S)NC1=O	1.8	1	-6	2.3*	-1
CN1C(=O)NC(=O)C2(Cc3ccccc3N3CCOCC32)C1=O (stereo not drawn)	0.9	1	-4	0.9	-1
COc1ccc(/C=C2/C(=O)NC(=O)N(C3CCCCC3)C2=O)cc1CSc1ccccn1	1	1	15	1.2	-4
O=C(O)CCn1cc(C=C2C(=O)NC(=S)NC2=O)c(-c2cc3ccccc3oc2=O)n1	1.3	1	0	2.3*	-4
CCOC(=O)c1ccc(N2C(=O)CC(N3CC=C(c4ccc(F)cc4)CC3)C2=O)cc1 (stereo not drawn)	1.6	1	-8	2*	-3
O=c1[nH]c2ccccc2n1CCCN1CCC(n2c(=O)[nH]c3cc(Cl)ccc32)CC1	1.1	0.9	70*	1.1	10
CCN(CC)c1ccc(/C=C/[N+](=O)[O-])cc1	1	0.7	40	0.9	33
COc1ccc(C(Nc2ccccc2)P(=O)(Oc2ccccc2)Oc2ccccc2)cc1 (stereo not drawn)	1	1	9	1	2
O=C1CC(N2CC=C(c3ccc(F)cc3)CC2)C(=O)N1c1ccc(F)cc1 (stereo not drawn)	1.1	1.1	-13	1.1	-5
COc1ccc(/C=C2/C(=O)NC(=S)N(C3CC3)C2=O)cc1CN1C(=O)c2ccccc2C1=O	1.6	1	8	2*	-3
O=C1NC(=O)[C@]2(Cc3ccccc3N3CCN(c4ccccc4)CC32)C(=O)N1Cc1ccccc1 (stereo partly drawn)	1.6	1	-4	2.1*	-1
Cc1nn(Cc2ccccc2)c(C)c1C(=O)OCC(=O)Nc1cc(S(C)(=O)=O)ccc1Cl	1.1	1	-13	0.9	-2
C=C1N2CCC(CC2)C1(O)c1ccc(C)cc1 (stereo not drawn)	1.6	1	-8	2.1*	-2
COc1ccccc1Cn1c(SCC(=O)C(C)(C)C)nc2cc(C(=O)N3CCC4(CC3)OCCO4)ccc2c1=O	0.9	1	-8	0.9	-3
CC(=O)N(C1=NCCCS1)c1ccc(Cl)cc1	1	1	-7	1	-1
C=C1N2CCC(CC2)C1(O)c1ccc(C)c(C)c1 (stereo not drawn)	1.1	1	-10	1	-4
